# Laboratory results published in publication PMC5299035 (Drug development research, 2016).
# Legend:
# Assay type in all cases: cell-based
# [1] = tested on: human neutrophils; test: Ca2+ mobilization assay in human neutrophils; conditions: for EC50: Homo sapiens, Neutrophil, read-out: Ca2+ flux human neutrophils EC50; for Ca2+ flux human neutrophils efficacy: % of the response induced by 5 nM fMLF
# Outline: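 Neutrophils from healthy donors were purified by dextran sedimentation, Histopaque 1077 gradient and hypotonic red-cell lysis (>95% pure, >98% viable). After Fluo-4 AM loading (1.25 μg/mL final, 30 min, 37 °C, dark), cells were seeded at 2 × 10^5/well in HBSS with Ca2+/Mg2+. Fluorescence (485/538 nm) was tracked every 5 s for 240 s at room temperature. Maximum change over baseline was normalised, and EC50 came from a 5-6-point nonlinear fit.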
# [2] = target: T1, FPR1 (Homo sapiens, UniProt P21462); test: Ca2+ mobilization assay in FPR1-HL60 cells; conditions: for Emax: read-out: Ca2+ flux FPR1-HL60 efficacy; for Ca2+ flux FPR1-HL60 efficacy: % of the response induced by 5 nM fMLF
# T1 sequence (P21462 1-350): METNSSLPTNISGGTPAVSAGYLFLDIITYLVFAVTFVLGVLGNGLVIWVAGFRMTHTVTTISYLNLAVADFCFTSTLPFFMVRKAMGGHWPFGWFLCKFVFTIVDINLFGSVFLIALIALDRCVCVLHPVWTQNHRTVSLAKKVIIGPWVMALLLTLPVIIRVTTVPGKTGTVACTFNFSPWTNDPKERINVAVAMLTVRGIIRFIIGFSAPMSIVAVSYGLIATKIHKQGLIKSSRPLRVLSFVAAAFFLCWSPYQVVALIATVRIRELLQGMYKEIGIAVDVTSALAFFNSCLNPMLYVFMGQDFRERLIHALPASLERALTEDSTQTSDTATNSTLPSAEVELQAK
# Outline: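 FPR1-transfected HL60 cells were grown in RPMI 1640 with 10% heat-inactivated FCS, 10 mM HEPES and G418 (1 mg/mL). Cells were loaded with Fluo-4 AM (1.25 μg/mL final) for 30 min at 37 °C in the dark, then washed and seeded in HBSS+ at 2 × 10^5 cells/well. Fluorescence (485/538 nm) was read every 5 s for 240 s at room temperature after compound addition. Peak rise over baseline was set against 5 nM fMLF (100%). EC50 came from nonlinear regression of 5-6-point curves, mean of three independent experiments. No activity meant no response within 2 min (limits: efficacy >20%, EC50 <50 μM).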
# [3] = target: T2, FPR2 (Homo sapiens, UniProt P25090); test: Ca2+ mobilization assay in FPR2-HL60 cells; conditions: for Emax: read-out: Ca2+ flux FPR2-HL60 efficacy; for Ca2+ flux FPR2-HL60 efficacy: % of the response induced by 5 nM WKYMVm
# T2 sequence (P25090 1-351): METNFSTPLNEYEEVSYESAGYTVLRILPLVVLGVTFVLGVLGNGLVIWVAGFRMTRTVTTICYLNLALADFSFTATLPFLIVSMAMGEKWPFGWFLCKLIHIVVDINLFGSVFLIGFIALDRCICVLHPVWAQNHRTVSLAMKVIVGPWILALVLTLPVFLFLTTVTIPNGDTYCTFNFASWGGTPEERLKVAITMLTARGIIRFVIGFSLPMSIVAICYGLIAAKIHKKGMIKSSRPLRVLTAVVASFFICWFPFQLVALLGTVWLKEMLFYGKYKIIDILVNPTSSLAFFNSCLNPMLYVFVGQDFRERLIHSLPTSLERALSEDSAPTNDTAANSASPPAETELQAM
# Outline: (§1)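 FPR2- or FPR3-transfected HL60 cells were grown in RPMI 1640 with 10% heat-inactivated FCS and G418 1 mg/mL. Cells were loaded with Fluo-4 AM (1.25 μg/mL final) for 30 min at 37 °C in the dark, washed, and seeded at 2 × 10^5 cells/well in HBSS+. Fluorescence (ex 485/em 538 nm) was read every 5 s for 240 s at room temperature. Peak rise over baseline was normalised to the reference agonist. EC50 came from 5-6-point nonlinear regression over three independent experiments.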
# [4] = target: T3, FPR3 (Homo sapiens, UniProt P25089); test: Ca2+ mobilization assay in FPR3-HL60 cells; conditions: for Emax: read-out: Ca2+ flux FPR3-HL60 efficacy; for Ca2+ flux FPR3-HL60 efficacy: % of the response induced by 10 nM WKYMVm
# T3 sequence (P25089 1-353): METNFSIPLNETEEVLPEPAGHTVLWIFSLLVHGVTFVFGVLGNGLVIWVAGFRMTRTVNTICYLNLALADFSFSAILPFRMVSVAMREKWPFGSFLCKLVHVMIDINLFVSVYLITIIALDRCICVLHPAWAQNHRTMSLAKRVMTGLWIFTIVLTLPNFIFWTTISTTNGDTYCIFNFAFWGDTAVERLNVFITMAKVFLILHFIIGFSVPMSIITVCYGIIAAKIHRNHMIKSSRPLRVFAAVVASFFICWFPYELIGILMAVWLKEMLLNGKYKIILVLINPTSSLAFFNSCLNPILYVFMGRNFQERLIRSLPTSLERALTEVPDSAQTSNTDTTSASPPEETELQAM
# Outline: as §1
# [5] = tested on: mouse neutrophils; test: Ca2+ mobilization assay in mouse neutrophils; conditions: for Ca2+ flux mouse neutrophils EC50: N.A. = no activity (no response during first 2 min)
# Outline: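 Bone marrow was flushed from BALB/c mouse tibias and femurs and separated on a Percoll gradient (45/50/55/62/81%, 1600g, 30 min, 10 °C). Red cells were removed over Histopaque 1119. Neutrophils were loaded with Fluo-4 AM (1.25 μg/mL final) for 30 min at 37 °C, seeded in HBSS+ at 2 × 10^5 cells/well, and read at 485/538 nm every 5 s for 240 s at room temperature. Responses were normalized to 10 nM WKYMVm. EC50 came from nonlinear regression of 5-6-point curves, three experiments.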
# [6] = target: T4, mouse Fpr1 (Mus musculus, UniProt P33766); test: Ca2+ mobilization assay in mFpr1-RBL cells; conditions: for Ca2+ flux mFpr1-RBL EC50: RBL cells transfected with mouse Fpr1, N.A. = no activity; for Ca2+ flux mFpr1-RBL efficacy: % of the response induced by 10 nM WKYMVm
# T4 sequence (P33766 1-364): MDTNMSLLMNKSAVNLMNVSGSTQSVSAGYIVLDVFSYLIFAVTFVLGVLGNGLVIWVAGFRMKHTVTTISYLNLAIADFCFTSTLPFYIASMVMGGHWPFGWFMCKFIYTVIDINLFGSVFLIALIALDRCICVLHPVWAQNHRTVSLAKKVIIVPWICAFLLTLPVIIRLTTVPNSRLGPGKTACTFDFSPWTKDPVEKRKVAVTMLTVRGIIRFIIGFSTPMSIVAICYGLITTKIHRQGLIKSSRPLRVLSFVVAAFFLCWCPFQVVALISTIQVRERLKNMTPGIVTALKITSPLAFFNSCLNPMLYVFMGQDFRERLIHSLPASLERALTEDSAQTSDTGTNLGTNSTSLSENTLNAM
# Outline: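 RBL-2H3 rat basophilic leukemia cells transfected with mouse Fpr1 were kept in DMEM with 20% FBS and G418 250 μg/ml. Cells were dye-loaded with Fluo-4 AM (1.25 μg/mL final) for 30 min at 37 °C and plated at 2 × 10^5/well in HBSS+. Fluorescence (485/538 nm) was followed every 5 s for 240 s at room temperature. Peak over baseline was normalised, and EC50 was taken by 5-6-point nonlinear regression, averaged from three independent experiments.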
# [7] = target: T5, mouse Fpr2 (Mus musculus, UniProt O88536); test: Ca2+ mobilization assay in mFpr2-RBL cells; conditions: for Ca2+ flux mFpr2-RBL EC50: RBL cells transfected with mouse Fpr2, N.A. = no activity
# T5 sequence (O88536 1-351): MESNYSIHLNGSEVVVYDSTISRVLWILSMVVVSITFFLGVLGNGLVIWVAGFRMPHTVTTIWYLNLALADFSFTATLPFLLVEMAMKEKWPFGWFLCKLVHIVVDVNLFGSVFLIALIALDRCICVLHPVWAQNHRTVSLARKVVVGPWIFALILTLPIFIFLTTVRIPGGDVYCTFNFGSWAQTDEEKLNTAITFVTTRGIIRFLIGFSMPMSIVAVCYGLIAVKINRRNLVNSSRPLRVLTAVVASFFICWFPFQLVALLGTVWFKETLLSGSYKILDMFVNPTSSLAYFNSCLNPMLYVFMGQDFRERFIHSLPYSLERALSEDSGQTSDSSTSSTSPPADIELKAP
# Outline: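 RBL-2H3 cells stably expressing mouse Fpr2 were grown in DMEM with 20% FBS, 10 mM HEPES and G418 (250 μg/ml). Fluo-4 AM (1.25 μg/mL final) was loaded for 30 min at 37 °C in the dark. Cells were seeded in HBSS+ at 2 × 10^5 cells/well, and fluorescence (485/538 nm) was read every 5 s for 240 s at room temperature. Peak rise was normalized to 10 nM WKYMVm (100%). EC50 came from nonlinear regression of 5-6-point curves over three independent experiments.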
# [8] = % of the response induced by 10 nM WKYMVm
EC50 [1],Emax [2],Emax [3],EC50 [4],Emax [4],Ca2+ flux mouse neutrophils EC50 [5],Ca2+ flux mFpr1-RBL EC50 [6],Ca2+ flux mFpr2-RBL EC50 [7],Ca2+ flux FPR1-HL60 efficacy [2],Ca2+ flux FPR2-HL60 efficacy [3],Ca2+ flux FPR3-HL60 efficacy [4],Ca2+ flux mFpr1-RBL efficacy [6],"Ca2+ flux mFpr2-RBL efficacy [7, 8]",Structure (SMILES),Ca2+ flux human neutrophils efficacy [1],"Ca2+ flux mouse neutrophils efficacy [5, 8]"
6 ± 2 nM,85%,80%,40 ± 11 nM,165%,complete inactivity,complete inactivity,complete inactivity,,,,,,"COc1cccc(Cc2c(C)c(C)nn(CC(=O)Nc3ccc(Br)cc3)c2=O)c1 [4a, N-(4-Bromophenyl)-2-[5-(3-methoxybenzyl)-3,4-dimethyl-6-oxopyridazin-1(6H)-yl]acetamide]",,
,,,,,,,,60%,120%,150%,70%,,"CC1=NN(CC(=O)Nc2ccc(Br)cc2)C(=O)CC1C (racemic) [(±)-6a, (±)N-(4-Bromophenyl)-2-[3,4-dimethyl-6-oxo-5,6-dihydropyridazin-1(4H)-yl]acetamide]",115%,
,,,,,,,,90%,110%,120%,60%,220%,"CC1=NN(CC(=O)Nc2ccc(Br)cc2)C(=O)CC1c1ccccc1 (racemic) [(±)-6b, (±)N-(4-Bromophenyl)-2-[3-methyl-6-oxo-4-phenyl-5,6-dihydropyridazin-1(4H)-yl]acetamide]",75%,160%
270 ± 25 nM,60%,95%,130 ± 32 nM,100%,complete inactivity,complete inactivity,complete inactivity,,,,,,"COc1ccc(Cc2c(C)c(C)nn(CC(=O)Nc3ccc(Br)cc3)c2=O)cc1 [4b, N-(4-Bromophenyl)-2-[5-(4-methoxybenzyl)-3,4-dimethyl-6-oxopyridazin-1(6H)-yl]acetamide]",,
